This is a sample that favours compounds with a hit; in the whole collection about 2.7% have one here.
PAFAH1B3 FP inh: PAFAH1B3 enzyme inhibitors, primary screen, biochemical, fluorescence polarization, human; 0.28% of 340,000 active; recombinant PAFAH1B3, FP-rhodamine probe; AID 492972, 2010; inhibition, % at 3.39 µM;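 active means inhibition above the screen-wide average of all tested compounds plus 3 SD, cut at about 25% in these data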
RBBP9 inhibitor: human RBBP9 inhibitors, primary screen, biochemical, fluorescence polarization, FP-Rh probe, HTS | recombinant RBBP9 | inhibition, % at 7.94 µM | 0.2% of 220,000 active;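 active means inhibition above the campaign mean of all tested compounds plus 3 SD, cut at about 14% in these data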
Target sequence (O75884 whole entry, looked up): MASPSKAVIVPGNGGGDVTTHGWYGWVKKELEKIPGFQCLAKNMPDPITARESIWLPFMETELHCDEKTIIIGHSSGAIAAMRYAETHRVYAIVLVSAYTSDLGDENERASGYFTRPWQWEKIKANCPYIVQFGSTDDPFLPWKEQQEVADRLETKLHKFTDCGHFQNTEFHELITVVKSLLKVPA
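Material: RBBP9 protein. Amount: RBBP9 at 2.5 µM in dispensed solution, before mixing. Schedule: 30 min then 45 min, 25 °C. Medium: Tris buffer pH 8.0, NaCl, Pluronic. Measured by: fluorescence polarization. Measure: percent inhibition from mP, scaled between DMSO and no-protein wells. Replication: one well per compound.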
pPAFAH FP inh: pPAFAH enzyme inhibitors, primary screen, biochemical, fluorescence polarization, human; AID 463082, 2010; inhibition, % at 3.39 µM; Platelet-activating factor acetylhydrolase (Homo sapiens), Q13093; 1.5% of 330,000 active; recombinant pPAFAH, FP-rhodamine probe fluorescence polarization;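 active means inhibition above the mean inhibition across the screen plus 3 SD, cut at about 25% in these data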;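 further: inhibitors block binding of the rhodamine activity-based probe so polarization drops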
PAFAH2 inh: PAFAH2 enzyme inhibitors, primary screen, biochemical, fluorescence polarization, human; Platelet-activating factor acetylhydrolase 2, cytoplasmic (Homo sapiens), Q99487; 0.99% of 340,000 active; inhibition, % at 3.39 µM; recombinant PAFAH2, FP-rhodamine activity probe;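 active means inhibition above the mean over all tested compounds plus 3 SD, cut at about 30% in these data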;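 further: inhibitors block probe labeling of enzyme so polarization drops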
PAFAH1B2 inh: PAFAH1B2 enzyme inhibitors, primary screen, biochemical, fluorescence polarization, human. Platelet-activating factor acetylhydrolase IB subunit alpha2 (Homo sapiens), P68402. recombinant PAFAH1B2, FP-rhodamine activity probe. inhibition, % at 3.39 µM. 1.2% of 340,000 active. AID 492953, 2010;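 active means inhibition above the mean of all tested compounds plus 3 SD, cut at about 24% in these data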
Target sequence (P68402 whole entry, looked up): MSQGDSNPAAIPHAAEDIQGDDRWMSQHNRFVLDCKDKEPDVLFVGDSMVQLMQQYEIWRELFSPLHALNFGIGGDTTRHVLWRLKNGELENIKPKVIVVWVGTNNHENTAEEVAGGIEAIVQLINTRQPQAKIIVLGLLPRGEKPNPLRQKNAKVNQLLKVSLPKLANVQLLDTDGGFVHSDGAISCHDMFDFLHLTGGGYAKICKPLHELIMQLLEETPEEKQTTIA
RBBP9 confirm: human RBBP9 inhibitors, retest, confirmation, biochemical, fluorescence polarization, FP-Rh probe, triplicate. inhibition, % at 7.94 µM. 36% of 410 active. recombinant RBBP9. shares compounds with RBBP9 inhibitor;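 active means inhibition above the hit cutoff derived for the primary screen, cut at about 15% in these data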
Each line names hits and unclear results; the compound was inactive in the other large screens (follow-up assays come after a bar, where shown).

CC1CN(Cc2c(O)ccc3c2oc(=O)c2ccccc23)CC(C)O1 (stereo not given)	RBBP9 inhibitor 19.0 | RBBP9 confirm 63.3
COc1cc(/C=N/Nc2ccc(C(F)(F)F)cn2)cc(OC)c1O	RBBP9 inhibitor 17.1 (no result: pPAFAH FP inh) | RBBP9 confirm 15.3
CCC(C(=O)Nc1ccc(C(=O)N2CCCC2)cc1)c1ccccc1 (stereo not given)	none
COc1cc(OC)c2cc(C(=O)N/N=C/c3cccc(OC)c3O)[nH]c2c1	RBBP9 inhibitor 15.8 | RBBP9 confirm 32.4
CCOC(=O)c1[nH]c(=O)[nH]c1CNc1ccccc1C#N	none (no result: RBBP9 inhibitor)
O=C(NCc1ccc2c(c1)OCO2)C1CC(=O)N(c2ccc(F)cc2)C1 (stereo not given)	RBBP9 inhibitor 16.5 | RBBP9 confirm inactive
N#C/C(=C\c1ccc(O)c(O)c1)C(=O)N1CCCC1	none
O=C(O)COc1ccc(-c2nc(-c3ccccc3)c(-c3ccccc3)[nH]2)cc1	none (no result: RBBP9 inhibitor)
OCC[C@H]1C[C@@H](O)[C@H](O)[C@]2(OCCc3ccccc32)O1	none (no result: RBBP9 inhibitor)
CNC(=O)C(=O)Nc1c(O)c2ccccc2[nH]c1=O	RBBP9 inhibitor 17.9 | RBBP9 confirm inactive
Cc1cccnc1Nc1nc(-c2ccc(O)c(O)c2)cs1	RBBP9 inhibitor 25.4 | RBBP9 confirm 55.2
CCCCOP(=O)(OCCCC)C1(NS(=O)(=O)c2ccccc2)C=CC(=O)c2ccccc21 (stereo not given)	RBBP9 inhibitor 24.5 | RBBP9 confirm 16.0
O=C1c2ccccc2C(=O)N1CCN1CCc2ccccc21	RBBP9 inhibitor 17.0 | RBBP9 confirm inactive
O=c1c2ccccc2nc(/C=C/c2cccnc2)n1Cc1ccccc1	RBBP9 inhibitor 15.0 (no result: pPAFAH FP inh) | RBBP9 confirm 54.8
CCn1c(C(=O)NCc2cccnc2)cc2sc(Cl)cc21	RBBP9 inhibitor 14.5 | RBBP9 confirm inactive
Cc1cccc(N2CCN(C(=O)c3cc(S(=O)(=O)N(C)C)ccc3N3CCCC3)CC2)c1C	RBBP9 inhibitor 14.5 | RBBP9 confirm inactive
O=C(Cn1ccc([N+](=O)[O-])n1)N1CCCCCC1	RBBP9 inhibitor 15.7 | RBBP9 confirm inactive
CCOC(=O)CNC(=S)n1ncnc1N	none
CCN(CC)CCCNC(=O)C1CCC(CNS(=O)(=O)c2ccc(Cl)cc2)CC1 (stereo not given)	none (no result: RBBP9 inhibitor)
O=C(COC(=O)CN1C(=O)C2CCCCC2C1=O)Nc1c(Cl)cccc1Cl (stereo not given)	none (no result: RBBP9 inhibitor)
O=C(c1ccccc1F)N1CCN(c2ccc([N+](=O)[O-])cc2-n2cccc2)CC1	RBBP9 inhibitor 15.9 | RBBP9 confirm inactive
Cn1c(N2CCOCC2)nc2c1c(=O)n(Cc1ccc(Cl)c(Cl)c1)c(=O)n2C	RBBP9 inhibitor 18.4 | RBBP9 confirm inactive
COc1cc(CN2CCN(c3ccccc3F)CC2)cc(OC)c1O	RBBP9 inhibitor 15.1 | RBBP9 confirm inactive
CC(=O)N1CC=CC1(C)C(=O)O (stereo not given)	none
COc1cccc(C(c2sc3nc(C)nn3c2O)N2CCc3ccccc3C2)c1 (stereo not given)	none
CCC(=O)Oc1ccc2c(C)cc(=O)oc2c1C(=O)CC	RBBP9 inhibitor 18.3 (no result: PAFAH1B3 FP inh, PAFAH2 inh, PAFAH1B2 inh) | RBBP9 confirm inactive
Clc1cccc2sc(-c3nnc(-c4ccccc4)o3)c(Cl)c12	RBBP9 inhibitor 19.7 | RBBP9 confirm inactive
O=Cc1cc(N=Nc2cccc(C(=O)O)c2)ccc1O	RBBP9 inhibitor 18.2 | RBBP9 confirm inactive
CS(=O)(=O)c1ccc(C(=O)OCC(=O)Nc2cccc(S(=O)(=O)N3CCCC3)c2)cc1	none (no result: RBBP9 inhibitor)
Cc1cc(C(=O)O)c(CCCN)s1	none
COc1cc2ncnc(NCCCN3CCOCC3)c2cc1OC	RBBP9 inhibitor 15.0 | RBBP9 confirm inactive
Cn1c(CC(=O)Nc2ccccc2Cl)nnc1SCC(=O)NC1CCCCC1	none (no result: RBBP9 inhibitor)
CSCCC(NC(=O)c1ccccc1)C(=O)N/N=C(\C)c1ccccc1 (stereo not given)	none
CC(C)NC(=O)CCS(=O)(=O)c1ccc(Br)s1	RBBP9 inhibitor 18.2 | RBBP9 confirm inactive
O=C(Cc1ccccc1)Nc1ccc(N2CCOCC2)cc1	none
CCN(C(=S)NC(=O)CCc1ccccc1)c1ccccc1	none

Source: PubChem
